Results on 30 molecules are retold here after ChEMBL document CHEMBL1136495, “Synthesis of new 3-arylisoquinolinamines: effect on topoisomerase I inhibition and cytotoxicity” (Bioorg Med Chem Lett, 2003).

In experiment [1] the test system is SK-OV-3. Put plainly: Cytotoxic activity against SKOV-3 human ovarian tumor cell line, using sulforhodamine B (SRB) assay. It counts as functional, cell-based. In outline: (§1)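 In vitro sulforhodamine B (SRB) staining assay on human tumor cell lines. Values are reported as IC50 for cytotoxicity.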
A general note: Sulforhodamine B stains cellular protein and so reports cell mass.

Experiment [2] has as its system A549. Put plainly: Cytotoxic activity against A 549 human lung tumor cell line, using sulforhodamine B (SRB) assay. In kind it is functional, cell-based. The method in brief: as §1
The subject of experiment [3] is SK-MEL-2. Put plainly: Cytotoxic activity against SK-MEL-2 human melanoma cell line, using sulforhodamine B (SRB) assay. In kind it is functional, cell-based. In outline:
as §1

Experiment [4] has as its target T1, DNA topoisomerase 1 (Homo sapiens) (UniProt P11387).
T1 sequence (whole entry): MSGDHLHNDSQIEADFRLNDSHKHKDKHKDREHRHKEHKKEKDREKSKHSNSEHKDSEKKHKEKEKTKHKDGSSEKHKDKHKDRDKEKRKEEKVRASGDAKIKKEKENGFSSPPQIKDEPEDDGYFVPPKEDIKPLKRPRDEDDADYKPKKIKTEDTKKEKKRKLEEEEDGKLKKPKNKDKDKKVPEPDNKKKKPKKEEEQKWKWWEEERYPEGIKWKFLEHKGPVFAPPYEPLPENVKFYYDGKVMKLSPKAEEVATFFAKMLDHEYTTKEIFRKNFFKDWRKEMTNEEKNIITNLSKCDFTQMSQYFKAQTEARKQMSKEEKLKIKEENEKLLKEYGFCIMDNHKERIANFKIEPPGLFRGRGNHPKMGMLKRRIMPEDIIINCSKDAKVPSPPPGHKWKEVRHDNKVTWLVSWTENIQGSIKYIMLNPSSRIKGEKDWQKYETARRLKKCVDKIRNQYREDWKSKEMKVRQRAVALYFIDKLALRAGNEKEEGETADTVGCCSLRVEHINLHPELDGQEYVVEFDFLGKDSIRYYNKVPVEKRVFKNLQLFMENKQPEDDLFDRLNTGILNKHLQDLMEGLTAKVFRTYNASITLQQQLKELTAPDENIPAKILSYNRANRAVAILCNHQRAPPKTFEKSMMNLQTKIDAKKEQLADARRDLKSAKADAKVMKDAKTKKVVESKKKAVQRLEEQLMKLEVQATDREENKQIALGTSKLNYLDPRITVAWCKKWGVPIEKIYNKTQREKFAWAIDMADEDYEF
Put plainly: Inhibitory activity against Topoisomerase I in supercoiled DNA unwinding assay method; Weak activity.

Experiment [5] has as its system HCT-15. Kind of experiment: Cytotoxic activity against HCT 15 human colon tumor cell line, using sulforhodamine B (SRB) assay. In kind it is functional, cell-based. In outline: as §1
Experiment [6] has as its target T1, DNA topoisomerase 1 (Homo sapiens). Put plainly: Inhibitory activity against Topoisomerase I was determined by the supercoiled DNA unwinding assay method; Greater activity than Camptothecin.
The test system of experiment [7] is OCI-AML2. Put plainly: Cytotoxic activity against DX-100: doxorubicin (100 ng/mL) resistant AML-2 cell line was determined. It counts as functional.
For experiment [8], the system named is OCI-AML2. Put plainly: Cytotoxic activity against D100 daunorubicin (100 nM) resistant AML-2 cell line was determined. In kind it is functional.
In experiment [9] the test system is OCI-AML2. Kind of experiment: Cytotoxic activity against wild type AML-2 leukemia cell line was determined. It counts as functional.

pIC50: −log10 of the molar value. Some results are limits rather than exact numbers.

The pIC50 is the IC50 on a negative log10 scale, so that one unit is a factor of ten. High values mean a low IC50, low ones a high IC50. With `CN1CCCN(c2nc(-c3cccc4ccccc34)cc3ccccc23)CC1`, the pIC50 in experiment [1] is 5.44; in experiment [2], 6.28; in experiment [3] it was 5.70; in experiment [5], 5.71. Moreover, in experiment [4], the Activity result was “Weak activity”.

In the case of `Cc1ccc(-c2cc3cc(C)ccc3c(NCCN)n2)cc1`, the Activity result in [6] is “Greater activity than Camptothecin”. The negative logarithm of the IC50 (pIC50) in [1], in experiment [2], in [3] and in experiment [5] was less than 3.52 in each case.

Regarding `CN1CCCN(c2nc(-c3ccc(Br)cc3)cc3ccccc23)CC1`, the pIC50 was 5.41 in [1], 5.22 in experiment [2], 5.39 in experiment [3] and 5.28 in experiment [5].

For `CC(=O)N[C@H]1CC[C@H](Nc2nc(-c3ccccc3)cc3ccccc23)CC1`, the pIC50 in [1] is 3.73; in experiment [2], 3.84; in experiment [3], 3.74; in experiment [5], 3.60. Moreover, the Activity result in experiment [4] is “Weak activity”.

For the molecule `Nc1nc(-c2ccccc2)cc2ccccc12`, the pIC50 is 5.69 in [1], 5.56 in experiment [2], 5.83 in experiment [3] and 5.73 in [5].

`Cc1cccc(-c2cc3cc(C)ccc3c(NCc3ccccc3)n2)c1`: the negative logarithm of the IC50 (pIC50) in experiment [1] is 3.84; in experiment [2], 3.77; in experiment [3], 4.05; in [5], 3.95. Further, the Activity result in [4] was “Weak activity”.

Take `Cc1ccc2c(N3CCCN(C)CC3)nc(-c3ccccc3C)cc2c1`: the negative logarithm of the IC50 (pIC50) was 6.15 in [1], 6.36 in [2], 6.00 in experiment [3] and 5.92 in experiment [5].

Regarding `c1ccc(CNc2nc(-c3ccccc3)cc3ccccc23)cc1`, the pIC50 in experiment [1] is 3.99; in [2], 3.75; in experiment [3], 4.08; in [5] it was 4.06. Also, the Activity entry in [4] was “Weak activity”.

For `CN1CCN(c2nc(-c3ccccc3)cc3ccccc23)CC1`, the pIC50 in experiment [1] was 4.86; in experiment [2], 4.87; in experiment [3], 4.84; in experiment [5] it was 4.86.

Take `CCN1CCN(c2nc(-c3ccc(C)cc3)cc3cc(C)ccc23)CC1`: the pIC50 in experiment [1] was 4.20; in experiment [2] it was 4.57; in experiment [3], 4.84; in [5] it was 5.09. Also, the Activity result in experiment [4] was “Weak activity”.

Regarding `COc1cccc2c1C(=O)c1c(O)c3c(c(O)c1C2=O)C[C@@](O)(C(=O)CO)C[C@@H]3O[C@H]1C[C@H](N)[C@H](O)[C@H](C)O1` [DOXORUBICIN], the Cytotoxicity in [7] amounted to 3.2 µg/mL; in experiment [8], 1.93 µg/mL; in [9], 0.01 µg/mL. Besides, the values for the negative-log IC50 (pIC50) in experiment [1], in experiment [3] and in [5] were 5.93, 5.32 and 5.78, respectively.

`Cc1ccc2c(N)nc(-c3ccccc3C)cc2c1.Cl`: the results for the Cytotoxicity in [7] and in experiment [9] were 0.0056 µg/mL and 0.0078 µg/mL, respectively. The molecule further came in with an Activity in experiment [8] of 0.0027 µg/mL. For the same molecule, the negative logarithm of the IC50 (pIC50) in experiment [1] was 6.68; in [2], 6.77; in experiment [3] it was 6.85; in experiment [5], 6.77.

`Cc1ccccc1-c1cc2ccccc2c(N[C@H]2CC[C@H](N)CC2)n1`: the negative logarithm of the IC50 (pIC50) was 5.04 in [1], 4.99 in experiment [2], 5.19 in [3] and 5.12 in experiment [5]. The Activity entry in [4] is “Weak activity”.

For `Cc1ccc2c(NCCN)nc(-c3ccccc3C)cc2c1`, the negative logarithm of the IC50 (pIC50) in experiment [1], in [2], in [3] and in experiment [5] was less than 3.52 in each case. In addition, the Activity entry in experiment [4] is “Weak activity”.

Turning to `CCN1CCN(c2nc(-c3ccccc3Cl)cc3cc(C)ccc23)CC1`, the Activity entry in experiment [6] is recorded as “Greater activity than Camptothecin”. In addition, the negative logarithm of the IC50 (pIC50) in experiment [1] was 3.71; in [2], 4.87; in experiment [3], 5.25; in [5] it was 5.25.

As to `CCN1CCN(c2nc(-c3ccccc3)cc3ccccc23)CC1`, the pIC50 was 4.16 in [1], 4.26 in experiment [2], 4.02 in experiment [3] and 5.14 in experiment [5]. In experiment [4], the Activity result was “Weak activity”.

As to `Cc1ccc2c(NCCN)nc(-c3ccccc3Cl)cc2c1`, the pIC50 in experiment [1], in experiment [2], in experiment [3] and in [5] was less than 3.52 in each case. Moreover, the Activity entry in experiment [4] was “Weak activity”.

In the case of `Cc1ccc2c(NCCN)nc(-c3ccccc3)cc2c1`, the Activity result in experiment [6] is “Greater activity than Camptothecin”. Moreover, the pIC50 in experiment [1], in experiment [2], in [3] and in experiment [5] was less than 3.52 throughout.

With `Cc1ccc(-c2cc3ccccc3c(N3CCCN(C)CC3)n2)cc1`, the pIC50 in experiment [1] was 5.03; in experiment [2], 5.91; in [3] it was 5.21; in [5], 5.11.

`Cc1cccc(-c2cc3ccccc3c(N3CCCN(C)CC3)n2)c1`: the pIC50 was 5.09 in [1], 5.07 in experiment [2], 5.05 in experiment [3] and 5.04 in experiment [5]. In addition, in experiment [4], the Activity entry is “Weak activity”.

Consider `Cc1ccc2c(NCc3ccccc3)nc(-c3ccccc3)cc2c1`, for which the pIC50 in [1] is 3.81; in experiment [2], 3.91; in [3], 4.03; in [5] it was 4.19.

On to `Cc1cccc(-c2cc3ccccc3c(NCc3ccccc3)n2)c1`, for which the negative logarithm of the IC50 (pIC50) in [1] is 3.78; in [2], 3.99; in experiment [3], 4.07; in [5], 3.97. Also, the Activity result in experiment [4] is “Weak activity”.

Consider `Cc1ccccc1-c1cc2ccccc2c(N)n1`, for which the pIC50 is 5.74 in experiment [1], 5.50 in experiment [2], 5.68 in experiment [3] and 5.72 in experiment [5].

As for `Cc1ccc(-c2cc3ccccc3c(NCc3ccccc3)n2)cc1`, the pIC50 in experiment [1] is 3.71; in experiment [2], 3.77; in [3], 3.88; in experiment [5], 3.77.

`CN1CCCN(c2nc(-c3ccccc3)cc3ccccc23)CC1`: the Activity result in [6] is given as “Greater activity than Camptothecin”. Besides, the pIC50 in [1] was 4.77; in experiment [2], 4.96; in experiment [3], 5.08; in [5] it was 4.96.

Regarding `N[C@H]1CC[C@H](Nc2nc(-c3ccccc3)cc3ccccc23)CC1`, the pIC50 in [1] is 5.36; in experiment [2], 5.10; in experiment [3], 5.11; in [5] it was 5.14.

For the molecule `CCN1CCN(c2nc(-c3ccccc3C)cc3cc(C)ccc23)CC1`, the pIC50 in experiment [1] was 4.21; in [2], 4.68; in experiment [3], 4.89; in experiment [5], 5.06.

With `CN1CCCN(c2nc(-c3ccc(Cl)cc3)cc3ccccc23)CC1`, the pIC50 was 4.70 in [1], 4.93 in experiment [2], 5.07 in experiment [3] and 5.01 in [5].

In the case of `CCN1CCN(c2nc(-c3ccccc3)cc3cc(C)ccc23)CC1`, the pIC50 was 4.38 in [1], 4.74 in experiment [2], 4.92 in [3] and 5.62 in experiment [5].

Take `COc1cccc2c1C(=O)c1c(O)c3c(c(O)c1C2=O)C[C@@](O)(C(C)=O)C[C@@H]3O[C@H]1C[C@H](N)[C@H](O)[C@H](C)O1` [DAUNORUBICIN]: the figures for the Cytotoxicity in experiment [7], in [8] and in experiment [9] were 0.43 µg/mL, 0.52 µg/mL and 0.001 µg/mL, respectively.
